# Data reported in ChEMBL document CHEMBL1145795, “Design, synthesis, and evaluation of analogues of 3,3,3-trifluoro-2-hydroxy-2-phenyl-propionamide as orally available general anesthetics” (J Med Chem, 2003).
# The source made the active and inactive calls. The calls are words filed in the database; no cut-off is given here.
# Key:
# Rattus norvegicus [1] = organism: Rattus norvegicus; assay: Compound was tested for anticonvulsant activity by measuring the therapeutic index by maximal electroshock in rat; assay type: functional
# Summary of the method: (§1)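 NINDS ADD Phase II quantification with oral dosing. […] Therapeutic index is rotarod TD50 divided by the MES or scMET ED50.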
# Rattus norvegicus [2] = organism: Rattus norvegicus; assay: Compound was tested for anticonvulsant activity using rotarod method in rat; assay type: functional; summary of the method: as §1
# Rattus norvegicus [3] = assay: Compound was tested for anticonvulsant activity against subcutaneous metrazole in rat; assay type: functional; details: sc; summary of the method: as §1
# Rattus norvegicus [4] = organism: Rattus norvegicus; assay: Compound was tested for anticonvulsant activity against maximal electroshock in rat; assay type: functional; summary of the method: as §1
# Rattus norvegicus [5] = assay: Compound was tested for minimum alveolar concentration in rat at dose 60 mg/kg administered intraperitoneally; assay type: functional; details: route intraperitoneal
# Summary of the method: (§2)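 Rats were isoflurane-induced, intubated and ventilated, with femoral arterial and venous lines and normothermia. Baseline MAC was taken by tail clamp for 1 min, stepping isoflurane by 0.1% with 12–15 min equilibration. MAC was the midpoint between movement and no movement. The compound (60 mg/kg) was sonicated in 3 mL peanut oil and given ip. MAC was redetermined at 30 min and 1 h. Blood pressure was recorded; values are given as mean ± SEM.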
# Rattus norvegicus [6] = assay: Compound was tested for blood pressure in rat at dose 60 mg/kg administered intraperitoneally; assay type: functional; details: route intraperitoneal; summary of the method: as §2
# [7] = biological target: T1, Sodium channel protein type 4 subunit alpha (Homo sapiens, UniProt P35499); assay: Inhibition of sodium channels through phasic blockade; assay type: functional
# T1 sequence (P35499 whole entry): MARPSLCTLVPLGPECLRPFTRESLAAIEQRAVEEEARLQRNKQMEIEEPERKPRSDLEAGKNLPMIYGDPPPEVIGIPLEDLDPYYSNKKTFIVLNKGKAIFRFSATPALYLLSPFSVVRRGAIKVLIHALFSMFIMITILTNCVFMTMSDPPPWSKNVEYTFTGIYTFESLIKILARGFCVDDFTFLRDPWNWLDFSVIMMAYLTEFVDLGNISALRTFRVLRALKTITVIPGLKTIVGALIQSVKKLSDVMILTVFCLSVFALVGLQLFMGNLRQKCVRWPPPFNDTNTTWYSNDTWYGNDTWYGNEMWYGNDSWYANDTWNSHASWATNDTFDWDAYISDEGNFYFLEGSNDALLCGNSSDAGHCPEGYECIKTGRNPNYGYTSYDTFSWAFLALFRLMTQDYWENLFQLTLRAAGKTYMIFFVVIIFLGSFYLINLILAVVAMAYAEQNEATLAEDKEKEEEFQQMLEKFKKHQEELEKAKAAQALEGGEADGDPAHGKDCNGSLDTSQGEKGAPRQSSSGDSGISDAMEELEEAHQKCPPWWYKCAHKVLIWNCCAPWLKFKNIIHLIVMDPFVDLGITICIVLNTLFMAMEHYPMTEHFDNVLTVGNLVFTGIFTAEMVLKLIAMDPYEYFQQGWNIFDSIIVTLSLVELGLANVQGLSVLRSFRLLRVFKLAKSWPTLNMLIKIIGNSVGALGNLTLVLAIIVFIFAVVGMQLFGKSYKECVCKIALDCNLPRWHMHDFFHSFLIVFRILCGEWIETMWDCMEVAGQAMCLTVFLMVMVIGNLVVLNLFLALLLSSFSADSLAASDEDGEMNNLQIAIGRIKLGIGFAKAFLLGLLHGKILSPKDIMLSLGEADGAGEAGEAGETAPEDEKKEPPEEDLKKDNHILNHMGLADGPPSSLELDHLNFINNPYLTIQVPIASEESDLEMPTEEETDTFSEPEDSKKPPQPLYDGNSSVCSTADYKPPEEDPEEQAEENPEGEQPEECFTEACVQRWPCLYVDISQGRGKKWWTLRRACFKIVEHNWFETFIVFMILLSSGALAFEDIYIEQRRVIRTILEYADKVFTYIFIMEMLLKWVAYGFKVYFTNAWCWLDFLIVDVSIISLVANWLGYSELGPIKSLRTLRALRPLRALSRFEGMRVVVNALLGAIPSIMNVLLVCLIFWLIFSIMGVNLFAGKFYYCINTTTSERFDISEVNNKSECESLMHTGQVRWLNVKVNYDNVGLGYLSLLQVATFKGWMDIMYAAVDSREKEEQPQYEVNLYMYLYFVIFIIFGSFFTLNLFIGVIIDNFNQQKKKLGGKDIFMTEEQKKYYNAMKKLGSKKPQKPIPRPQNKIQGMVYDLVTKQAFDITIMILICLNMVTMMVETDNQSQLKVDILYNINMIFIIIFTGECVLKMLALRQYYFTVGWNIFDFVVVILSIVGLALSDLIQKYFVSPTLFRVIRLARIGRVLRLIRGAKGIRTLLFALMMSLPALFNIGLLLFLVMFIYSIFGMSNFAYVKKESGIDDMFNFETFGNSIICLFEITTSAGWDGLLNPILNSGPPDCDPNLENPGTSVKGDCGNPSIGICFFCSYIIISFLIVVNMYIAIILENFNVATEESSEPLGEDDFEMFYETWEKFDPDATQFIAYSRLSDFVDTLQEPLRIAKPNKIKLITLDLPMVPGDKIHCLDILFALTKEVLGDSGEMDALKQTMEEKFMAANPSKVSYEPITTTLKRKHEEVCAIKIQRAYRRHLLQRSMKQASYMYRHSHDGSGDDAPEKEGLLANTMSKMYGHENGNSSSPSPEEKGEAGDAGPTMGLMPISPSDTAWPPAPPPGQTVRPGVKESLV
# [8] = biological target: T1, Sodium channel protein type 4 subunit alpha; assay: Inhibition of sodium channels through tonic blockade; assay type: functional
# Mus musculus [9] = assay: Compound was tested for anticonvulsant activity against subcutaneous metrazole at dose 30 mg/kg in time 0.5 hr in mice administered subcutaneously; assay type: functional
# Summary of the method: (§3)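 Run by the NINDS ADD program in mice, challenged with maximal electroshock or subcutaneous metrazol at 0.5 h and 4 h after dosing. Protection is scored per animal (e.g. […], 5 for scMet at 100 mg/kg).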
# Mus musculus [10] = assay: Compound was tested for anticonvulsant activity using rotarod method at dose 300 mg/kg in time 4 hr in mice administered subcutaneously; assay type: functional; details: route subcutaneous
# Summary of the method: (§4)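 NINDS ADD rotarod neurotoxicity screen in mice at 0.5 h and 4 h post-dose. The score is inability to grasp the rotating rod; loss of righting reflex after falling was also noted.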
# Mus musculus [11] = assay: Compound was tested for anticonvulsant activity against maximal electroshock at dose 300 mg/kg in time 4 hr in mice administered subcutaneously; assay type: functional; details: route subcutaneous; summary of the method: as §3
# Mus musculus [12] = assay: Compound was tested for anticonvulsant activity using rotarod method at dose 100 mg/kg in time 4 hr in mice administered subcutaneously; assay type: functional; details: route subcutaneous; summary of the method: as §4
# Mus musculus [13] = assay: Compound was tested for anticonvulsant activity against subcutaneous metrazole at dose 100 mg/kg in time 4 hr in mice administered subcutaneously; assay type: functional; summary of the method: as §3
# Mus musculus [14] = assay: Compound was tested for anticonvulsant activity against maximal electroshock at dose 100 mg/kg in time 0.5 hr in mice administered subcutaneously; assay type: functional; details: route subcutaneous; summary of the method: as §3
# HEK293 [15] = assay: Inhibition of rat TASK-1 and TASK-3-leak K+ channels expressed in HEK293 cells at 100 uM; NE denotes no effects; assay type: functional, cell-based
# Mus musculus [16] = assay: Compound was tested for anticonvulsant activity against maximal electroshock at dose 300 mg/kg in time 0.5 hr in mice administered subcutaneously; assay type: functional; details: route subcutaneous; summary of the method: as §3
# [17] = biological target: Protein kinase C (PKC) (Homo sapiens) (UniProt O94806+P41743+P17252+P05129+Q05655+P05771+Q05513+Q02156+P24723+Q15139+Q04759); assay: Inhibition of protein kinase C at 100 uM; NE=no effect; assay type: protein assay
# Mus musculus [18] = assay: Compound was tested for anticonvulsant activity against subcutaneous metrazole at dose 30 mg/kg in time 4 hr in mice administered subcutaneously; assay type: functional; summary of the method: as §3
# HEK293 [19] = assay: Effect on HEK293 cells co-expressing voltage-gated Na+ channel rNav 1.3 and beta-3 at 10 uM; NE=No effect; assay type: functional, cell-based
# Summary of the method: (§5)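 rNaV1.3 coexpressed with β3 in HEK293 cells (and Xenopus oocytes), exposed to 10 µM or 100 µM and assessed for Na+ channel block.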
# Mus musculus [20] = assay: Compound was tested for anticonvulsant activity using rotarod method at dose 300 mg/kg in time 0.5 hr in mice administered subcutaneously; assay type: functional; details: route subcutaneous; summary of the method: as §4
# Mus musculus [21] = assay: Compound was tested for anticonvulsant activity against maximal electroshock at dose 30 mg/kg in time 0.5 hr in mice administered subcutaneously; assay type: functional; details: route subcutaneous; summary of the method: as §3
# Mus musculus [22] = assay: Compound was tested for anticonvulsant activity against maximal electroshock at dose 30 mg/kg in time 4 hr in mice administered subcutaneously; assay type: functional; details: route subcutaneous; summary of the method: as §3
# Mus musculus [23] = assay: Compound was tested for anticonvulsant activity against maximal electroshock at dose 100 mg/kg in time 4 hr in mice administered subcutaneously; assay type: functional; details: route subcutaneous; summary of the method: as §3
# Rattus norvegicus [24] = assay: Compound was tested for isoflurane minimum alveolar concentration in rat at dose 60 mg/kg administered intraperitoneally; assay type: functional; details: route intraperitoneal; summary of the method: as §2
# Mus musculus [25] = assay: Compound was tested for anticonvulsant activity against subcutaneous metrazole at dose 300 mg/kg in time 4 hr in mice administered subcutaneously; assay type: functional; summary of the method: as §3
# HEK293 [26] = assay: Effect on HEK293 cells co-expressing voltage-gated Na+ channel rNav 1.3 and beta-3 at 100 uM; NE=No effect; assay type: functional, cell-based; summary of the method: as §5
# [27] = biological target: Gamma-aminobutyric acid receptor subunit gamma-1 (Rattus norvegicus) (UniProt P23574); assay: Enhanced 10 uM GABA-A receptor currents in rat hippocampal neurons; NE=no effect; assay type: functional, tissue-based; details: Hippocampus
# Sequence of Gamma-aminobutyric acid receptor subunit gamma-1 (Rattus norvegicus) (P23574 whole entry): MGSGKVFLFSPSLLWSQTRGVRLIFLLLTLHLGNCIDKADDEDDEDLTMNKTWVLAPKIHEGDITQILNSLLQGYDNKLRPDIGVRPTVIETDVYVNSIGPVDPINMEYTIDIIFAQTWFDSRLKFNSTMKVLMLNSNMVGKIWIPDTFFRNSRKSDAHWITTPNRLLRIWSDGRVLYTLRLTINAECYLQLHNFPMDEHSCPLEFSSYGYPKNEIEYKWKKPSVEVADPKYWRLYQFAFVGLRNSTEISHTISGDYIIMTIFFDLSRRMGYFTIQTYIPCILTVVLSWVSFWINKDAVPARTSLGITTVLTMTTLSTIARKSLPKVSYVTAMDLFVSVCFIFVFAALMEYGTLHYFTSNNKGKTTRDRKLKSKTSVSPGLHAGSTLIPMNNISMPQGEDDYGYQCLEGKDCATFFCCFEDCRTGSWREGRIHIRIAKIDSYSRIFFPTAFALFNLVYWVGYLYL
# Summary of the method: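 Peak current is expressed as percent of the GABA-alone control. Concentration–response was fitted to a four-parameter logistic; values are given as mean ± SEM.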
# Mus musculus [28] = assay: Compound was tested for anticonvulsant activity against subcutaneous metrazole at dose 100 mg/kg in time 0.5 hr in mice administered subcutaneously; assay type: functional; summary of the method: as §3
# Rattus norvegicus [29] = assay: Compound was tested for anticonvulsant activity by measuring the therapeutic index by subcutaneous metrazole in rat; assay type: functional; summary of the method: as §1
# Mus musculus [30] = assay: Compound was tested for anticonvulsant activity using rotarod method at dose 100 mg/kg in time 0.5 hr in mice administered subcutaneously; assay type: functional; details: route subcutaneous; summary of the method: as §4
# Mus musculus [31] = assay: Compound was tested for anticonvulsant activity against subcutaneous metrazole at dose 300 mg/kg in time 0.5 hr in mice administered subcutaneously; assay type: functional; summary of the method: as §3
smiles,measurement,setting,value
O=C1NC(=O)C(c2ccccc2)(c2ccccc2)N1 [PHENYTOIN],T.I.,Rattus norvegicus [1],6.9
same,ED50,Rattus norvegicus [2],66 mg/kg
same,ED50,Rattus norvegicus [3],> 300 mg/kg
same,ED50,Rattus norvegicus [4],9.5 mg/kg
O=C(O)C(O)(c1ccccc1)C(F)(F)F (stereo not given),MAC reduction,Rattus norvegicus [5],-9.1%
same,Mean blood pressure,Rattus norvegicus [6],116 mmHg
NC(=O)C(OCc1ccccc1)(c1ccccc1)C(F)(F)F (stereo not given),MAC reduction,Rattus norvegicus [5],-4.4%
same,Mean blood pressure,Rattus norvegicus [6],121 mmHg
O=C1Nc2ccccc2C1(O)C(F)(F)F (stereo not given),MAC reduction,Rattus norvegicus [5],-4.3%
same,Mean blood pressure,Rattus norvegicus [6],113 mmHg
NC(=O)C(O)(c1ccccc1)C(F)(F)Cl (stereo not given),MAC reduction,Rattus norvegicus [5],-43%
same,Mean blood pressure,Rattus norvegicus [6],81 mmHg
NC(=O)C(O)(Cc1ccccc1)C(F)(F)F (stereo not given),MAC reduction,Rattus norvegicus [5],0%
same,Mean blood pressure,Rattus norvegicus [6],111 mmHg
NC(=O)C(O)(CC(F)(F)F)c1ccccc1 (stereo not given),MAC reduction,Rattus norvegicus [5],-11%
same,Mean blood pressure,Rattus norvegicus [6],107 mmHg
CN1C(=O)C(O)(C(F)(F)F)c2ccccc21 (stereo not given),MAC reduction,Rattus norvegicus [5],-4.4%
same,Mean blood pressure,Rattus norvegicus [6],112 mmHg
CNC1(c2ccccc2Cl)CCCCC1=O (stereo not given) [KETAMINE],IC50,[7],2.3 mM
same,IC50,[8],0.8 mM
NC(=O)C(O)(c1ccccc1)C(F)(F)F (stereo not given),Protection,Mus musculus [9],0
same,Protection,Mus musculus [10],2
same,Protection,Mus musculus [11],1
same,Protection,Mus musculus [12],2
same,Protection,Mus musculus [13],0
same,Protection,Mus musculus [14],3
same,Activity,HEK293 [15],inactive
same,Protection,Mus musculus [16],1
same,Activity,[17],inactive
same,T.I.,Rattus norvegicus [1],10
same,MAC reduction,Rattus norvegicus [5],-34%
same,Protection,Mus musculus [18],0
same,Activity,HEK293 [19],inactive
same,Activity,HEK293 [19]; Xenopus sp.,inactive
same,Protection,Mus musculus [20],4
same,Mean blood pressure,Rattus norvegicus [6],119 mmHg
same,Protection,Mus musculus [21],0
same,Protection,Mus musculus [22],0
same,Protection,Mus musculus [23],3
same,ED50,Rattus norvegicus [2],100 mg/kg
same,Volume reduction,Rattus norvegicus [24],34%
same,ED50,Rattus norvegicus [3],39 mg/kg
same,Protection,Mus musculus [25],1
same,Activity,HEK293 [26],inactive
same,Activity,HEK293 [26]; Xenopus sp.,inactive
same,Activity,[27],inactive
same,Protection,Mus musculus [28],5
same,T.I.,Rattus norvegicus [29],2.6
same,Protection,Mus musculus [30],4
same,Protection,Mus musculus [31],1
same,ED50,Rattus norvegicus [4],9.9 mg/kg
NCC(O)(c1ccccc1)C(F)(F)F (stereo not given),MAC reduction,Rattus norvegicus [5],-6.5%
same,Mean blood pressure,Rattus norvegicus [6],116 mmHg
CC(O)(C(N)=O)c1ccccc1 (stereo not given) [ATROLACTAMIDE],MAC reduction,Rattus norvegicus [5],0%
same,Mean blood pressure,Rattus norvegicus [6],127 mmHg
